Hits are enriched below; roughly 2.7% of the tested compounds scored in any of these assays.
pPAFAH FP inh = inhibitors of human plasma PAF acetylhydrolase (pPAFAH). Q13093. inhibition, % at 3.39 µM. hit rate 1.5% among 330,000. AID 463082. recombinant pPAFAH, FP-rhodamine probe fluorescence polarization;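 active = inhibition above the mean inhibition across the screen plus 3 SD, cut at about 25% in these data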;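 note: inhibitors block binding of the rhodamine activity-based probe so polarization drops; 0% = enzyme with DMSO and 100% = wells lacking pPAFAH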
PAFAH2 inh = PAFAH2 (human) inhibition | recombinant PAFAH2, FP-rhodamine activity probe, fluorescence polarization | inhibition, % at 3.39 µM | hit rate 0.99% among 340,000 | AID 492956;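 active = inhibition above the mean over all tested compounds plus 3 SD, cut at about 30% in these data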;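 note: inhibitors block probe labeling of enzyme so polarization drops; 0% = enzyme with DMSO and 100% = wells lacking PAFAH2 protein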
PAFAH1B2 inh = inhibitors of human PAFAH1B2. recombinant PAFAH1B2, FP-rhodamine activity probe, fluorescence polarization. inhibition, % at 3.39 µM. hit rate 1.2% among 340,000;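 active = inhibition above the mean of all tested compounds plus 3 SD, cut at about 24% in these data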;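 note: 0% = enzyme with DMSO and 100% = wells lacking PAFAH1B2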
Target sequence (P68402 whole entry, looked up): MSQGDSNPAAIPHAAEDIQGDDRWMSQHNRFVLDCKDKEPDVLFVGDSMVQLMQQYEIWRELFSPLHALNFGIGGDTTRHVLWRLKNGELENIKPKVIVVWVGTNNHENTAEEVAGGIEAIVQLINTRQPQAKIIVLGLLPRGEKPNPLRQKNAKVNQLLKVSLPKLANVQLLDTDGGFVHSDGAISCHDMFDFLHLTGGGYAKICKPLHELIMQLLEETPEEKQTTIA
ASAP1 inh = ASAP1 ArfGAP inhibition. Q9ULH1. hit rate 0.19% among 360,000. inhibition, % at 16.5 µM. ASAP1-stimulated ARF1 GTP hydrolysis, GDP FP detection; in the data active = inhibition above about 25%;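 note: 0% = vehicle with enzyme and substrate and 100% = no enzyme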
PAFAH1B3 FP inh = blocks human PAF acetylhydrolase 1B catalytic subunit 3; AID 492972; inhibition, % at 3.39 µM; hit rate 0.28% among 340,000; recombinant PAFAH1B3, FP-rhodamine probe, fluorescence polarization; Q15102;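 active = inhibition above the screen-wide average of all tested compounds plus 3 SD, cut at about 25% in these data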;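 note: 0% = enzyme with DMSO only and 100% = wells lacking PAFAH1B3 protein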
Target sequence (Q15102 whole entry, looked up): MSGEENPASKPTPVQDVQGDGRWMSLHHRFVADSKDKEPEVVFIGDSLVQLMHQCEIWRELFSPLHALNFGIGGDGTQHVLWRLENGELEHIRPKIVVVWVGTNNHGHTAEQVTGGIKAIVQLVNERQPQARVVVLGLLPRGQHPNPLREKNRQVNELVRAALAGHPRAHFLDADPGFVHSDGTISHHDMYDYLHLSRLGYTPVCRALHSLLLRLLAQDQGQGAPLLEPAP
ARFGAP1 inhibitor = rat ARFGAP1 inhibition; Q62848; Arfgap1-stimulated ARF1 GTP hydrolysis, GDP FP detection; inhibition, % at 16.5 µM; hit rate 0.26% among 360,000; AID 651572;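 active = inhibition above a per-plate limit, mean inhibition of low control wells plus 3 SD, cut at about 25% in these data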;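 note: 0% = DMSO wells with enzyme and 100% = wells lacking Arfgap1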
Target sequence (Q62848 1-136 limits assumed): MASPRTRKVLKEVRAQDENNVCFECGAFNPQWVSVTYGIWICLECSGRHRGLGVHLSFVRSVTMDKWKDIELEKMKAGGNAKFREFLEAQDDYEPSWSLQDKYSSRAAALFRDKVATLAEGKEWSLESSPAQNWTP
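Replicates: Single well per compound | Assay system: Truncated rat Arfgap1 GAP domain | Control set: No-Arfgap1 wells (100%) versus DMSO full-reaction wells (0%) | Times: Enzyme reaction 120 min at 25 °C after 20 min preincubation | Reagent: Human ARF1(Δ1-17)-GTP substrate | Measured by: Tracer-displacement fluorescence polarization with EDTA stop, 620/688 nm | Measure: Percent inhibition of Arfgap1-stimulated GTP hydrolysis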
Starred values were filed as active, the others as inactive; / = not tested or not shown.

SMILES	pPAFAH FP inh	PAFAH2 inh	PAFAH1B2 inh	ASAP1 inh	PAFAH1B3 FP inh	ARFGAP1 inhibitor
NC(=O)/C(=N\OC(=O)c1ccco1)c1nc(-c2ccc(Br)cc2)cs1	32.2*	6.6	14.8	7.4	24.9	-14.9
c1ccc2c(c1)CCN(c1nc(CN3CCOCC3)nc3sc4c(c13)CCCC4)C2	31.8*	4.4	2.7	-1.2	3.6	-2.4
O=C1C(=O)N2C(=C1C(=O)N1CCCCCC1)c1ccccc1CC21CCCC1	0.2	3.3	56.9*	10.1	5.8	6.7
CCOc1cc(/C=N/N=C2/NC(=O)C(CC(=O)O)S2)ccc1OCc1ccc(Cl)cc1 (stereo not drawn)	24.6*	0.1	1.0	-11.3	0.2	4.3
COC(=O)c1cccc(-c2ccc(C(c3c(C)[nH][nH]c3=O)c3c(C)[nH][nH]c3=O)o2)c1	0.5	13.8	8.3	25.8*	14.5	31.8*
O=C(O)c1cc2cc(Cl)cc(Cl)c2oc1=O	26.7*	11.1	-0.8	-4.5	-5.4	1.1
CCOC(=O)C1=C(C(=O)OCC)C2N(Cc3ccc(C(F)(F)F)cc3)c3ccccc3[C@@]23C[C@@H](C(=O)OC)N(S(=O)(=O)c2ccc(OC)cc2)C3=N1 (stereo partly drawn)	/	/	/	9.6	/	5.3
O=C(Oc1ccccc1)N1CCCC1	-2.6	2.4	-2.3	-20.2	-6.2	-0.4
NC(=O)CCC(NS(=O)(=O)c1ccc(Cl)cc1)C(=O)NCc1ccc(Cl)cc1 (stereo not drawn)	0.9	1.8	24.3*	-1.2	4.2	-3.5
Cc1ccc(NC(=O)COC(=O)CCC2CCCC2)cc1S(=O)(=O)N1CCOCC1	33.3*	32.4*	4.2	-8.1	0.4	-2.3
Clc1ccc(N2CCN(/N=C/c3ccncc3)CC2)cc1	5.4	4.2	26.9*	-10.2	1.1	-4.6
O=C(NCCc1ccccc1Cl)[C@@H]1CCCN1C(=O)[C@H](Cc1cccnc1)NC(=O)N1CCOCC1	/	/	/	-4.1	/	-1.5
CC(=O)Nc1ccc(S(=O)(=O)NCC(=O)Nc2ccc3c(c2)OCO3)cc1	2.7	4.8	7.1	-10.6	13.7	1.7
CCOC(=O)c1oc2ccccc2c1CSc1nnnn1-c1ccccc1	26.1*	1.8	6.6	0.5	15.2	3.4
Fc1ccc(-c2c[nH]c(=S)n2Cc2ccccc2)cc1	-0.9	3.8	26.6*	-4.1	7.6	-5.0
O=C(NN1C(=O)/C(=C/c2cccnc2)SC1=S)C(c1ccccc1)c1ccccc1	12.0	6.5	26.6*	7.0	3.6	-6.4
Oc1cccc(N2CCN(c3cccc(O)c3)CC2)c1	/	/	/	0.8	/	5.6
O=c1[nH]c2c(s1)C(c1ccccc1)C1C3CCC(C3)C1S2 (stereo not drawn)	11.8	-1.2	40.7*	0.5	8.5	-8.3
COc1ccc([C@@H]2CC=C(C(=O)O)[C@H](c3ccc(F)cc3)N2S(=O)(=O)c2ccccc2C)cc1	2.9	0.5	24.8*	-1.2	1.1	10.3
O=C(CCNC(=O)c1ccc(Br)cc1)Nc1ccc(S(=O)(=O)Nc2ncccn2)cc1	27.9*	7.1	2.3	2.6	4.8	1.4
Nc1nn2c(-c3ccccc3)cc(=O)[nH]c2c1N=Nc1ccc(O)cc1	27.4*	29.1	13.9	11.5	16.2	-3.4
CC(=O)C1=C(C)N(Cc2ccc(Br)cc2)C(=S)NC1c1cccc(F)c1 (stereo not drawn)	/	/	/	6.7	/	-16.6
C[C@H]1CN(C(=O)OC(C)(C)C)CCN1c1ccc(Br)c(C#N)c1	/	/	/	-7.4	/	-3.7
COc1cc(CN2C[C@@H](CO)O[C@@H](n3cnc4c(N(C)C)ncnc43)C2)cc(OC)c1OC	/	/	/	-7.3	/	-0.3
Cc1c(O)cc2c(c1O)C(=O)CC(c1ccc(O)cc1)O2 (stereo not drawn)	32.2*	5.2	3.7	14.4	15.4	0.9
SMILES	pPAFAH FP inh	PAFAH2 inh	PAFAH1B2 inh	ASAP1 inh	PAFAH1B3 FP inh	ARFGAP1 inhibitor
Cc1ccc(C(=O)OCC(=O)Nc2nc(-c3ccccc3)cs2)cc1NC(=O)c1ccco1	-15.0	-22.2	-3.1	1.6	-11.3	8.9
COC(=O)C(Cc1ccc(O)cc1)NC(=O)C(C)NC(=O)c1ccc(C(C)(C)C)cc1 (stereo not drawn)	4.2	6.5	27.5*	21.4	7.3	-1.7
O=C(COC(=O)C1CCC1)Nc1ccc(OC(F)F)cc1	-1.4	15.9	4.1	-2.8	-2.9	-10.8
Cc1c(C(C)(C)O)[nH]c2cc(C(F)(F)F)ccc12	0.9	1.9	7.3	-6.5	1.1	15.1
O=C(NCc1ccc(F)cc1)C1CCN(S(=O)(=O)c2ccc(Br)s2)CC1	3.5	-10.8	25.3*	5.8	2.1	11.7
Cc1ccc(OCCC(=O)OCC(=O)Nc2ccc(Cl)cn2)cc1	20.1	0.1	6.3	11.3	-1.6	-8.7
Cc1cc(C(=O)CSc2cccc[n+]2[O-])c(C)n1-c1ccc(Br)cc1	44.2*	/	/	/	/	/
Cc1csc(NC(=O)c2cc(-c3ccco3)nc3ccccc23)n1	25.2*	-1.6	-2.6	-0.2	-1.1	-6.1
CCCN(CC1CC1)c1cc2c(c3c1ccn3C)C1CCC2O1 (stereo not drawn)	/	/	/	-3.2	/	-3.6
CCCCc1ccc(Nc2nc(CCC)cc(=O)[nH]2)cc1	28.7*	0.1	1.0	0.5	1.6	-3.2
S=C1Cc2ccccc2N1	/	41.3*	17.9	16.1	28.9*	5.7
COC(=O)CC#C[C@H](C)[C@@H](NS(C)(=O)=O)C(C)(C)COCc1ccccc1	/	/	/	-15.1	/	3.9
NC(=NCCc1ccccc1)NC(=O)c1cc(Cl)ccc1O	9.7	-2.7	6.4	3.9	10.5	5.5
CC(=O)O[C@H]1C=C[C@@H](C#Cc2ccc(C(C)(C)C)cc2)O[C@@H]1COC(=O)Nc1ccccc1	/	/	/	-1.5	/	-0.5
CNc1nc(NCCOC23CC4CC(CC(C4)C2)C3)nc(OCC(F)(F)F)n1	-0.5	6.2	31.3*	8.1	2.7	9.3
Clc1ccc(-c2nc3ccc(Br)cn3c2Cc2cccc(Cl)c2)cc1	/	/	/	-3.0	/	-1.4
O=C(/C=C/c1ccccc1)OCCCCN=C1NS(=O)(=O)c2ccccc21	0.4	-1.0	4.5	-2.3	11.3	5.8
CC(C)(C)c1ccc(C(=O)NCCC(=O)N2CCN(c3ncccn3)CC2)cc1	0.2	0.6	29.6*	-3.9	-1.4	-6.1
Nc1c(Cl)cc(-c2csc(NCCc3nc4cc(Cl)c(Cl)cc4n3CCCO)n2)cc1Cl	-4.4	-0.5	5.7	-5.3	9.2	12.8
O=S1(=O)N[C@H](Cc2ccccc2)COc2cc(N3CCCCC3)ccc21	/	/	/	-0.5	/	2.9
O=S(=O)(c1ccc(=S)[nH]c1)N1CCCC1	5.0	-6.6	0.6	-4.5	4.9	0.7
NCCCC(C(=O)O)N(C(=O)OCc1ccccc1)C(=O)OCc1ccccc1 (stereo not drawn)	/	/	/	-11.3	/	-0.6
O=C(Cc1ccc(Cl)cc1)Nc1ccc(N2CCCC2)cc1	0.5	-1.5	8.1	-7.7	-2.2	-3.6

Bioassay records as filed in PubChem.
